Columns and labels:
[1] = target: Insulin-like growth factor 1 receptor (Homo sapiens, UniProt P08069); assay: Inhibition of IGF1R after 80 mins by radiometric protein kinase assay
In short: (§1)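 Radiometric [γ-33P]-ATP kinase assay with poly(Glu,Tyr) 4:1 substrate. Reaction run 80 min at 30 °C, stopped with 2% H3PO4 and washed with 0.9% NaCl. 33Pi incorporation counted by microplate scintillation. IC50 from 12 concentrations tested in triplicate, with Z'-factor used as plate control.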

[2] = target: Platelet-derived growth factor receptor alpha (Homo sapiens, UniProt P16234); assay: Inhibition of PDGFRalpha after 80 mins by radiometric protein kinase assay
Platelet-derived growth factor receptor alpha, sequence (P16234 whole entry): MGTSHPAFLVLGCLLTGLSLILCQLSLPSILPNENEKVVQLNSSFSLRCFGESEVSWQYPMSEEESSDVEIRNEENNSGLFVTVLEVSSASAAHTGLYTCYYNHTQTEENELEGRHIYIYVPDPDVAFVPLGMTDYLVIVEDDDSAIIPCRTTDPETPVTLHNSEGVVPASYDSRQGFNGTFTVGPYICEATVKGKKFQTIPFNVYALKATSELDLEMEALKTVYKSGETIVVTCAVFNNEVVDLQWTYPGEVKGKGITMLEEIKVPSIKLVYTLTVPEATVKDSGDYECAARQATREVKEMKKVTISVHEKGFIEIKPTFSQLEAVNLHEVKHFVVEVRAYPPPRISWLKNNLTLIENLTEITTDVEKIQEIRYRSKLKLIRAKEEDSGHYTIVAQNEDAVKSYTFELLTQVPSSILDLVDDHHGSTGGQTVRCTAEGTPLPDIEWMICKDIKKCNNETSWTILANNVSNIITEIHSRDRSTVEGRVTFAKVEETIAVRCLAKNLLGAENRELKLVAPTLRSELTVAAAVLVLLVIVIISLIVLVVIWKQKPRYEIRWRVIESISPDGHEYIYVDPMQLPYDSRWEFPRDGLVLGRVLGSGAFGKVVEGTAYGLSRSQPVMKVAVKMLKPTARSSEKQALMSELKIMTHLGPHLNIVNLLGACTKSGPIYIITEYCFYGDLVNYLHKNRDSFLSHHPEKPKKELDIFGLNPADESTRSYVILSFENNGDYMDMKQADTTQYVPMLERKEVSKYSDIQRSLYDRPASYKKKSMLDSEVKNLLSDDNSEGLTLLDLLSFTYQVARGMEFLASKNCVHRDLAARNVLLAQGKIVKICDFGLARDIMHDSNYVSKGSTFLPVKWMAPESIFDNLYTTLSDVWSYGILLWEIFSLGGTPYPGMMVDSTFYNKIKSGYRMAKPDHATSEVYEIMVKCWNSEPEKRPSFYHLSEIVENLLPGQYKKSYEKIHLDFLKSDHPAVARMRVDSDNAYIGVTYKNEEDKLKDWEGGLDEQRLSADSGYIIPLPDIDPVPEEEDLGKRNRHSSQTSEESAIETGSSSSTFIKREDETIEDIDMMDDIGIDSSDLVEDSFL
In short: (§2)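 Radiometric [γ-33P]-ATP kinase assay with poly(Ala,Glu,Lys,Tyr) 6:2:5:1 substrate. Incubated 30 °C for 80 min, then stopped with 2% H3PO4 and washed with 0.9% NaCl. 33Pi incorporation read by scintillation counting. IC50 from 12 concentrations in triplicate; plate quality checked by Z'-factor.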

[3] = target: Vascular endothelial growth factor receptor 1 (Homo sapiens, UniProt P17948); assay: Inhibition of VEGFR1 after 80 mins by radiometric protein kinase assay; in short: as §1
[4] = target: Vascular endothelial growth factor receptor 3 (Homo sapiens, UniProt P35916); assay: Inhibition of VEGFR3 after 80 mins by radiometric protein kinase assay; in short: as §1
Angiopoietin-1 receptor = Angiopoietin-1 receptor (Homo sapiens, UniProt Q02763); assay: Inhibition of TIE2 after 80 mins by radiometric protein kinase assay; in short: as §2
[5] = target: Epidermal growth factor receptor (Homo sapiens, UniProt P00533); assay: Inhibition of EGFR after 80 mins by radiometric protein kinase assay
[6] = target: Platelet-derived growth factor receptor beta (Homo sapiens, UniProt P09619); assay: Inhibition of PDGFRbeta after 80 mins by radiometric protein kinase assay
[7] = target: T1, Vascular endothelial growth factor receptor 2 (Homo sapiens, UniProt P35968); assay: Inhibition of VEGFR2 after 80 mins by radiometric protein kinase assay; in short: as §1
T1 sequence (P35968 whole entry): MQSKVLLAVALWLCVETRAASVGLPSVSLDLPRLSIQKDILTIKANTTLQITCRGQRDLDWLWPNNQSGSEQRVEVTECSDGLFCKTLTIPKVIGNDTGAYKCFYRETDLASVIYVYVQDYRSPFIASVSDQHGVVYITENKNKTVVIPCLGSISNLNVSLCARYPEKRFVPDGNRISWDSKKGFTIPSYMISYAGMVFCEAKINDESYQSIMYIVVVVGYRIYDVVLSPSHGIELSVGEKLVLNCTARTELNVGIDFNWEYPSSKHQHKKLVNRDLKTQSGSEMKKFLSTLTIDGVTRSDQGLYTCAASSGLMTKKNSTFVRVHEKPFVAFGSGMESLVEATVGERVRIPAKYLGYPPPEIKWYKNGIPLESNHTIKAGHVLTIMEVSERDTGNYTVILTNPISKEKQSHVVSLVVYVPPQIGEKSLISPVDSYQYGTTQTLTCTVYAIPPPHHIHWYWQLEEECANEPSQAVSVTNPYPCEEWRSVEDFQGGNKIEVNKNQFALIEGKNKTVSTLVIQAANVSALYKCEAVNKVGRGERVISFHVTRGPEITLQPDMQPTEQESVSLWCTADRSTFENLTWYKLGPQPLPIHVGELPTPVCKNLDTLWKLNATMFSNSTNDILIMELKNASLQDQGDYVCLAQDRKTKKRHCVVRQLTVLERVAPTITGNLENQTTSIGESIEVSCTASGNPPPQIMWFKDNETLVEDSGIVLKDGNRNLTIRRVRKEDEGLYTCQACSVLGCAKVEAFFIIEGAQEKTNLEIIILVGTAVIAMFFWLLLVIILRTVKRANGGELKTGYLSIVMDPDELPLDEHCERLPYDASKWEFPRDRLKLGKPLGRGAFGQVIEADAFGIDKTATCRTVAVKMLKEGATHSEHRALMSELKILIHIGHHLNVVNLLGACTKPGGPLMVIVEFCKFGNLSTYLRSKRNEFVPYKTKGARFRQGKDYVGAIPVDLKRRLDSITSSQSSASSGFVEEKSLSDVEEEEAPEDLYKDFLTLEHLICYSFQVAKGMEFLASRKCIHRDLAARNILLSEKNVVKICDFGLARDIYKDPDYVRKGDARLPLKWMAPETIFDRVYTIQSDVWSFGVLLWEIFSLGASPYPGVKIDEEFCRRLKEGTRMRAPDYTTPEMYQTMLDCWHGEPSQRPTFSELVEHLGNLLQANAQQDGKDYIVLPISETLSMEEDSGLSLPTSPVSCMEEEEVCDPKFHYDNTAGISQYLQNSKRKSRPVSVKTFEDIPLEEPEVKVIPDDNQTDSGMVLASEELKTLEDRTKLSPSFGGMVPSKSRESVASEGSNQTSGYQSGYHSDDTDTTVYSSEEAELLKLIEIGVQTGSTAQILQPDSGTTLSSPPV

[8] = target: Mast/stem cell growth factor receptor Kit (Homo sapiens, UniProt P10721); assay: Inhibition of KIT after 80 mins by radiometric protein kinase assay
Mast/stem cell growth factor receptor Kit, sequence (P10721 whole entry): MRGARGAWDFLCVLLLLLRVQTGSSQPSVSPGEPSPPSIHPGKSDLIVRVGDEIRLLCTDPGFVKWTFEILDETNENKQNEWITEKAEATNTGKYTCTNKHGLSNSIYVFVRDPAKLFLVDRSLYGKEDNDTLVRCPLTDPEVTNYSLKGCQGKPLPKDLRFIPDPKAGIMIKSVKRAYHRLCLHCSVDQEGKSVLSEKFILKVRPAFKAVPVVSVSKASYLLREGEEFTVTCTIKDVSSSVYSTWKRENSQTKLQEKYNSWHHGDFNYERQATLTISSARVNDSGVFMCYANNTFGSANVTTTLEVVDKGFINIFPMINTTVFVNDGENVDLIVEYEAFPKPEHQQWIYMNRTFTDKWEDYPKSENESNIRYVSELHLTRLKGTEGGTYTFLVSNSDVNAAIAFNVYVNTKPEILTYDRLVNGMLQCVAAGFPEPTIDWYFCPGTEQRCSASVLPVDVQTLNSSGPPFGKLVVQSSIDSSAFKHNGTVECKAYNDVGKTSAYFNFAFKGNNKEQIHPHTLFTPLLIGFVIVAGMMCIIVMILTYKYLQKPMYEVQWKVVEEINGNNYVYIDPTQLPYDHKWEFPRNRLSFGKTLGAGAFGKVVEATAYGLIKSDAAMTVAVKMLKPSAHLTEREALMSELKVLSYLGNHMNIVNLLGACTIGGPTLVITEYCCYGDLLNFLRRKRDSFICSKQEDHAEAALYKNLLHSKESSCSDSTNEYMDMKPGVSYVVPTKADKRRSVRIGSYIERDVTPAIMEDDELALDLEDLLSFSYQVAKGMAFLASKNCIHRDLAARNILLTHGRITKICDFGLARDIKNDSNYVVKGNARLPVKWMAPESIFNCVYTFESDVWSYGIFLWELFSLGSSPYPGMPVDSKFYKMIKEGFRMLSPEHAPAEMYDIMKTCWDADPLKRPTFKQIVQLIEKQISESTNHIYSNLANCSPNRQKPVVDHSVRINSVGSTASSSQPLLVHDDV
In short: (§3)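 The substrate was Poly(Glu,Tyr)4:1. 12 concentrations were run in triplicate with 1% final DMSO, at 30 °C for 80 min. Reactions were stopped with 2% H₃PO₄, washed with 0.9% NaCl, and ³³P incorporation was read by scintillation counting.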

[9] = target: Receptor tyrosine-protein kinase erbB-2 (Homo sapiens, UniProt P04626); assay: Inhibition of ERBB2 after 80 mins by radiometric protein kinase assay; in short: as §3
[10] = target: T1, Vascular endothelial growth factor receptor 2; conditions: HEK293, 20 uM
[11] = target: T1, Vascular endothelial growth factor receptor 2; conditions: HEK293, 10 uM

Insulin-like growth factor 1 receptor, sequence (P08069 31-736 limits assumed): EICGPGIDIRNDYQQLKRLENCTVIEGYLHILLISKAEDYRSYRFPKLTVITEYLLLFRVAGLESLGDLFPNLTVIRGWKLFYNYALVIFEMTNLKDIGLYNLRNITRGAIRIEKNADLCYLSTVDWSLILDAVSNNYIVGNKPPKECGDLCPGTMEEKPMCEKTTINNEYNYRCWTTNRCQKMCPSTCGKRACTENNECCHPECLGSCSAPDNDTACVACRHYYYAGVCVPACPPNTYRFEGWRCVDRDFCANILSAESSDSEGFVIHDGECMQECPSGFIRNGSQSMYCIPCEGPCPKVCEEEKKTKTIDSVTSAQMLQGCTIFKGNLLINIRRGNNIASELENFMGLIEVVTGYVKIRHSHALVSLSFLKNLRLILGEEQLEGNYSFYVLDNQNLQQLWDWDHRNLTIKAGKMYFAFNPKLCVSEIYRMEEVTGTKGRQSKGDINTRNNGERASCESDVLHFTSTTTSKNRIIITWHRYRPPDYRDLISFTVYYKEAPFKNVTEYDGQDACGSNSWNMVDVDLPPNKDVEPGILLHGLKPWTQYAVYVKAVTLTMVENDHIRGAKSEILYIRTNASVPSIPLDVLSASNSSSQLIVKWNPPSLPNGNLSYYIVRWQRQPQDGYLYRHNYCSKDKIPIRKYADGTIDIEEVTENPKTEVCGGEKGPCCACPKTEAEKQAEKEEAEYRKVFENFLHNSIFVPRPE
Insulin-like growth factor 1 receptor, sequence (P08069 741-1367 limits assumed): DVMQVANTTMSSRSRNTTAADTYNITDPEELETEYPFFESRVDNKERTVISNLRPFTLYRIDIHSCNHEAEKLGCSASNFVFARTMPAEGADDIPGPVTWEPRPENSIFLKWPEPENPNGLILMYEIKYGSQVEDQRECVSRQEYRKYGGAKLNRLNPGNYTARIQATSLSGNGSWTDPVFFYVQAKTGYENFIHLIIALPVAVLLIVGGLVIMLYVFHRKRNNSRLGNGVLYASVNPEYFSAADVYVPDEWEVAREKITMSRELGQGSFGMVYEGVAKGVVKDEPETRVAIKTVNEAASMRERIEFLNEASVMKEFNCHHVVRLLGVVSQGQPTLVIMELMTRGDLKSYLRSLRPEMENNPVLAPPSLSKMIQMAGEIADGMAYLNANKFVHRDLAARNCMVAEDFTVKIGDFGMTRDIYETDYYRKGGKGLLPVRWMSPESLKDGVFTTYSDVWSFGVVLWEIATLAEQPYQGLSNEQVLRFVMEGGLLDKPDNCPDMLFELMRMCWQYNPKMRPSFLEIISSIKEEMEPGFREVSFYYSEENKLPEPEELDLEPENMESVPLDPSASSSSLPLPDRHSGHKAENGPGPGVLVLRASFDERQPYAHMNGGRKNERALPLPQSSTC

SMILES	IC50 [1] [nM]	IC50 [2] [nM]	IC50 [3] [nM]	IC50 [4] [nM]	IC50 (Angiopoietin-1 receptor) [nM]	IC50 [5] [nM]	IC50 [6] [nM]	IC50 [7] [nM]	IC50 [8] [nM]	IC50 [9] [nM]	Stability [10] [% ID/g]	Stability [11] [% ID/g]
COc1cc(C2=C(c3c[nH]c4ccc(F)cc34)C(=O)NC2=O)cc(OC)c1OC	8530	1800	150	66	1570	> 8480	2670	82	3470	> 8480	–	–
COc1cc(C2=C(c3c[nH]c4ccc(I)cc34)C(=O)NC2=O)cc(OC)c1OC	3200	1310	69.4	29.5	3960	–	858	24.9	3330	15200	–	–
COc1cc(C2=C(c3c[nH]c4ccccc34)C(=O)NC2=O)cc(OC)c1OC [MALEIMIDE]	–	–	–	–	–	–	–	–	–	–	68	72
